In ChEMBL document CHEMBL4610005, “Discovery of a new class of PROTAC BRD4 degraders based on a dihydroquinazolinone derivative and lenalidomide/pomalidomide” (Bioorg Med Chem, 2020):
Calls of active or inactive are those of the source. The rule behind the calls is not given here.

Columns and labels:
[1] = molecular target: T1, Bromodomain-containing protein 4 (Homo sapiens, UniProt O60885)
[2] = molecular target: T1, Bromodomain-containing protein 4; conditions: at 500 nM
[3] = molecular target: T2, Protein cereblon/Bromodomain-containing protein 4 (Homo sapiens) (UniProt O60885+Q96SW2); test: Protac activity at CRBN/BRD4 in human THP1 cells assessed as increase in BRD4 degradation at 3 uM incubated for 3 hrs by Western blot analysis; assay type: cell-based; conditions: THP-1
T2 sequence (Q96SW2 whole entry, looked up, other chains not shown): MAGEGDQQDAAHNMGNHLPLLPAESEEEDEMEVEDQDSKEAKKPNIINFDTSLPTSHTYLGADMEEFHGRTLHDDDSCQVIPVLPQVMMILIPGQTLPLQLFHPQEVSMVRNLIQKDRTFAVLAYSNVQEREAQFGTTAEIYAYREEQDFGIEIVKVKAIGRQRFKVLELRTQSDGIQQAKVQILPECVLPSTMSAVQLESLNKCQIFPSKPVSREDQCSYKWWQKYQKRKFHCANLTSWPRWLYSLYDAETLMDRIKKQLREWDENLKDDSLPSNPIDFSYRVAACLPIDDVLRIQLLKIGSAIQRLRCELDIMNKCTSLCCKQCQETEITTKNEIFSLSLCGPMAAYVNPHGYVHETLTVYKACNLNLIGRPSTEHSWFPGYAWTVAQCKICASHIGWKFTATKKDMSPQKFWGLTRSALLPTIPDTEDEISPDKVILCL
Outline: (§1)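 THP-1 cells were plated at 2×10^6 cells/well and treated for 3 h. Lysis was in RIPA buffer with protease inhibitors. 30 μg of lysate per lane was run on SDS-PAGE and blotted to PVDF. Membranes were probed with antibodies to BRD4 and c-Myc, with GAPDH as loading control.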

HL-60 = test: Antiproliferative activity against human HL60 cells assessed as reduction in cell viability at 2.5 uM incubated for 72 hrs by cell titer glo assay; assay type: functional, cell-based
Outline: (§2)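 Cells seeded and held 24 h at 37 °C, 5% CO2, then exposed to compound at a single 2.5 μM for 72 h under the same conditions. Viability was read by CellTiter-Glo luminescence after 10 min shaking and 2 min signal stabilisation at room temperature. Percent inhibition is the mean of three independent experiments.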

THP-1 [4] = test: Antiproliferative activity against human THP1 cells assessed as reduction in cell viability incubated for 72 hrs by cell titer glo assay; assay type: functional, cell-based; conditions: THP-1, 72 h
Outline: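 THP-1 cells were seeded and held 24 h at 37 °C, 5% CO2, then given serially diluted compound in medium for 72 h. Proliferation was read by CellTiter-Glo luminescence. IC50 was fitted from the dose-response and reported as mean ± SD of three independent assays.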

THP-1 [5] = test: Antiproliferative activity against human THP1 cells assessed as reduction in cell viability at 2.5 uM incubated for 72 hrs by cell titer glo assay; assay type: functional, cell-based
Outline: as §2

Raji = test: Antiproliferative activity against human Raji cells assessed as reduction in cell viability at 2.5 uM incubated for 72 hrs by cell titer glo assay; assay type: functional, cell-based
Outline: as §2

[6] = molecular target: T2, Protein cereblon/Bromodomain-containing protein 4 (Homo sapiens); test: Protac activity at CRBN/BRD4 in human THP1 cells assessed as decrease in c-Myc suppression at 1 uM incubated for 3 hrs by Western blot analysis; assay type: cell-based; conditions: THP-1
Outline: as §1

[7] = molecular target: T1, Bromodomain-containing protein 4; remark: listed apart in the source

Q: How did the IC50 [1] turn out when `Cc1noc(C)c1-c1ccc2c(c1)C(c1ccccc1)N(Cc1cn(CCOCCOCCOCCOCC(=O)Nc3cccc4c3C(=O)N(C3CCC(=O)NC3=O)C4=O)nn1)C(=O)N2C` (stereo unspecified) was run?
A: The IC50 was 173 nM.

Q: And the inhibition [2]?
A: The inhibition was 60%.

Q: Which results are given for `Cc1noc(C)c1-c1ccc2c(c1)C(c1ccccc1)N(CCCCCC(=O)Nc1cccc3c1CN(C1CCC(=O)NC1=O)C3=O)C(=O)N2C` (stereo unspecified)?
A: IC50 [1]: 135 nM; inhibition [2]: 93%

Q: What does the source list for `Cc1noc(C)c1-c1ccc2c(c1)C(c1ccccc1)N(CC(=O)NCCCCCCCC(=O)Nc1cccc3c1CN(C1CCC(=O)NC1=O)C3=O)C(=O)N2C` (stereo unspecified)?
A: IC50 [1]: 68.3 nM; inhibition [2]: 96%

Q: `Cc1noc(C)c1-c1ccc2c(c1)C(c1ccccc1)N(CC(=O)NCCCCCC(=O)Nc1cccc3c1CN(C1CCC(=O)NC1=O)C3=O)C(=O)N2C` (stereo unspecified) was tested. Which IC50 [1] did it give?
A: The IC50 was 99.1 nM.

Q: And the inhibition [2]?
A: The inhibition was 98%.

Q: For `Cc1noc(C)c1-c1ccc2c(c1)C(c1ccccc1)NC(=O)N2C` (stereo unspecified), which Activity [3] is on record?
A: The Activity was “inactive”.

Q: And the IC50 [1]?
A: The IC50 was 46.4 nM.

Q: What about the inhibition (HL-60) of the same compound?
A: Its inhibition is “Active”.

Q: And the IC50 (THP-1 [4])?
A: The IC50 was 3260 nM.

Q: And the inhibition (THP-1 [5])?
A: The inhibition was “Active”.

Q: What about the inhibition (Raji) of the same compound?
A: The inhibition was “Active”.

Q: And the inhibition [2]?
A: Its inhibition is 100%.

Q: What does the source list for `Cc1noc(C)c1-c1ccc2c(c1)C(c1ccccc1)N(Cc1cn(CCOCC(=O)Nc3cccc4c3C(=O)N(C3CCC(=O)NC3=O)C4=O)nn1)C(=O)N2C` (stereo unspecified)?
A: IC50 [1]: 41.8 nM; inhibition (HL-60): Active; IC50 (THP-1 [4]): 810 nM; Activity [6]: Active; inhibition (THP-1 [5]): Active; inhibition (Raji): Active; inhibition [2]: 99%

Q: Which IC50 [1] does the source give for `Cc1noc(C)c1-c1ccc2c(c1)C(c1ccccc1)N(Cc1cn(CCOCCOCCOCC(=O)Nc3cccc4c3CN(C3CCC(=O)NC3=O)C4=O)nn1)C(=O)N2C` (stereo unspecified) here?
A: The IC50 was 22.1 nM.

Q: And the inhibition (HL-60)?
A: The inhibition was “Active”.

Q: And the inhibition (THP-1 [5])?
A: The inhibition was “Active”.

Q: And the inhibition (Raji)?
A: The inhibition was “Active”.

Q: And the inhibition [2]?
A: The inhibition was 100%.

Q: What does the source list for `Cc1noc(C)c1-c1ccc2c(c1)C(c1ccccc1)N(CCCCC(=O)Nc1cccc3c1CN(C1CCC(=O)NC1=O)C3=O)C(=O)N2C` (stereo unspecified)?
A: IC50 [1]: 144 nM; inhibition [2]: 90%

Q: For `Cc1noc(C)c1-c1ccc2c(c1)C(c1ccccc1)N(CC(=O)NCCCCCCC(=O)Nc1cccc3c1CN(C1CCC(=O)NC1=O)C3=O)C(=O)N2C` (stereo unspecified), which IC50 [1] is on record?
A: The IC50 was 80.6 nM.

Q: What about the inhibition [2] of the same compound?
A: Its inhibition is 100%.

Q: With `Cc1noc(C)c1-c1ccc2c(c1)C(c1ccccc1)N(Cc1cn(CCOCCOCCOCC(=O)Nc3cccc4c3C(=O)N(C3CCC(=O)NC3=O)C4=O)nn1)C(=O)N2C` (stereo unspecified) as the compound, how does the IC50 [1] read?
A: Its IC50 is 68.5 nM.

Q: And the inhibition (HL-60)?
A: The inhibition was “Active”.

Q: What about the IC50 (THP-1 [4]) of the same compound?
A: The IC50 was 1750 nM.

Q: And the inhibition (THP-1 [5])?
A: Its inhibition is “Active”.

Q: And the inhibition (Raji)?
A: The inhibition was “Active”.

Q: And the inhibition [2]?
A: Its inhibition is 86%.

Q: Which results are given for `Cc1noc(C)c1-c1ccc2c(c1)C(c1ccccc1)N(Cc1cn(CCOCCOCC(=O)Nc3cccc4c3C(=O)N(C3CCC(=O)NC3=O)C4=O)nn1)C(=O)N2C` (stereo unspecified)?
A: IC50 [1]: 67.7 nM; inhibition (HL-60): Active; IC50 (THP-1 [4]): 1660 nM; inhibition (THP-1 [5]): Active; inhibition (Raji): Active; inhibition [2]: 93%

Q: Which IC50 [1] does the source give for `Cc1noc(C)c1-c1ccc2c(c1)C(c1ccccc1)N(CC(=O)NCCC(=O)Nc1cccc3c1CN(C1CCC(=O)NC1=O)C3=O)C(=O)N2C` (stereo unspecified) here?
A: The IC50 was 132 nM.

Q: And the inhibition [2]?
A: The inhibition was 94%.

Q: For `Cc1noc(C)c1-c1ccc2c(c1)C(c1ccccc1)N(CC(=O)NCCCC(=O)Nc1cccc3c1CN(C1CCC(=O)NC1=O)C3=O)C(=O)N2C` (stereo unspecified), which IC50 [1] is on record?
A: Its IC50 is 138 nM.

Q: What about the inhibition [2] of the same compound?
A: The inhibition was 89%.

Q: Which IC50 [1] does the source give for `Cc1noc(C)c1-c1ccc2c(c1)C(c1ccccc1)N(CC(=O)NCCCCC(=O)Nc1cccc3c1CN(C1CCC(=O)NC1=O)C3=O)C(=O)N2C` (stereo unspecified) here?
A: The IC50 was 134 nM.

Q: And the inhibition [2]?
A: Its inhibition is 91%.

Q: Which IC50 [1] does the source give for `Cc1noc(C)c1-c1ccc2c(c1)C(c1ccccc1)N(Cc1cn(CCOCCOCCOCCOCC(=O)Nc3cccc4c3CN(C3CCC(=O)NC3=O)C4=O)nn1)C(=O)N2C` (stereo unspecified) here?
A: The IC50 was 22.6 nM.

Q: What about the inhibition (HL-60) of the same compound?
A: Its inhibition is “Active”.

Q: And the inhibition (THP-1 [5])?
A: Its inhibition is “Active”.

Q: What about the inhibition (Raji) of the same compound?
A: The inhibition was “Active”.

Q: What about the inhibition [2] of the same compound?
A: The inhibition was 100%.

Q: Which inhibition (HL-60) does the source give for `Cc1sc2c(c1C)C(c1ccc(Cl)cc1)=N[C@@H](CC(=O)OC(C)(C)C)c1nnc(C)n1-2` here?
A: Its inhibition is “Active”.

Q: And the inhibition (THP-1 [5])?
A: The inhibition was “Active”.

Q: And the inhibition (Raji)?
A: Its inhibition is “Active”.

Q: How did the IC50 [1] turn out when `Cc1noc(C)c1-c1ccc2c(c1)C(c1ccccc1)N(Cc1cn(CCOCCOCC(=O)Nc3cccc4c3CN(C3CCC(=O)NC3=O)C4=O)nn1)C(=O)N2C` (stereo unspecified) was run?
A: Its IC50 is 15.4 nM.

Q: And the inhibition (HL-60)?
A: Its inhibition is “Active”.

Q: And the inhibition (THP-1 [5])?
A: Its inhibition is “Active”.

Q: What about the inhibition (Raji) of the same compound?
A: The inhibition was “Active”.

Q: And the inhibition [2]?
A: The inhibition was 100%.

Q: With `Cc1noc(C)c1-c1ccc2c(c1)C(c1ccccc1)N(Cc1cn(CCOCC(=O)Nc3cccc4c3CN(C3CCC(=O)NC3=O)C4=O)nn1)C(=O)N2C` (stereo unspecified) as the compound, how does the IC50 [1] read?
A: The IC50 was 14.2 nM.

Q: And the inhibition (HL-60)?
A: The inhibition was “Active”.

Q: What about the IC50 (THP-1 [4]) of the same compound?
A: Its IC50 is 1830 nM.

Q: And the inhibition (THP-1 [5])?
A: The inhibition was “Active”.

Q: What about the inhibition (Raji) of the same compound?
A: Its inhibition is “Active”.

Q: What about the inhibition [2] of the same compound?
A: Its inhibition is 99%.

Q: `Cc1noc(C)c1-c1ccc2c(c1)C(c1ccccc1)N(CCCCCCC(=O)Nc1cccc3c1CN(C1CCC(=O)NC1=O)C3=O)C(=O)N2C` (stereo unspecified) was tested. Which IC50 [1] did it give?
A: Its IC50 is 118 nM.

Q: And the inhibition [2]?
A: Its inhibition is 96%.

Q: How did the IC50 [7] turn out when `Cc1noc(C)c1-c1ccc2c(c1)C(c1ccccc1)N(C)C(=O)N2` (stereo unspecified) was run?
A: The IC50 was 44 nM.
